“And” between values parts separate entries of the source, which are not always exact repeats. Identical values can stand only once.
Test system: U2OS
Experiment: Multiplex assay against U2OS
Type: toxicity, cell-based
Conditions: human
Outline: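 Phenotypes for tubulin, mitochondrial mass and membrane permeability are expressed as per cents of healthy-nucleus cells. Cells were stained live at seeding with Hoechst33342, BioTracker Green Microtubule Cytoskeleton Dye, MitoTracker Red and Annexin V Alexa Fluor 680, then imaged after compound addition on a CQ1 microscope at 37°C and 5% CO2. Machine-learning gating in CellPathfinder separated Hoechst high-intensity objects from normal cells, divided normal cells by nuclear state (healthy, pyknosed, fragmented) and divided pyknosed cells into mitotic or apoptotic.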

[1] = 12 h, 1 µM, compound concentration 1 uM, replicate 1
[2] = 12 h, 1 µM, compound concentration 1 uM, replicate 2
[3] = 12 h, 10 µM, compound concentration 10 uM, replicate 1
[4] = 12 h, 10 µM, compound concentration 10 uM, replicate 2
[5] = 24 h, 1 µM, compound concentration 1 uM, replicate 1
[6] = 24 h, 1 µM, compound concentration 1 uM, replicate 2
[7] = 24 h, 10 µM, compound concentration 10 uM, replicate 1
[8] = 24 h, 10 µM, compound concentration 10 uM, replicate 2

**Q.** What does the source list for `CCC1=C[C@@H]2C[N@](C1)Cc1c([nH]c3ccccc13)[C@@](C(=O)OC)(c1cc3c(cc1OC)N(C)[C@H]1[C@@](O)(C(=O)OC)[C@H](OC(C)=O)[C@]4(CC)C=CCN5CC[C@]31[C@@H]54)C2.O=C(O)C(O)C(O)C(=O)O.O=C(O)C(O)C(O)C(=O)O` [VINORELBINE TARTRATE]?
**A.** Population Apoptotic (%) [1]: 55% and 29%; Population Fragmented Nuclei (%) [1]: 14% and 9%; Population Healthy Nuclei (%) [1]: 59% and 76%; Population Mitochondria Different-Phenotype (%) [1]: 34% and 22%; Population Mitotic Cells (%) [1]: 44% and 70%; Population Normal (%) [1]: 97% and 92%; Population Pyknosed Nuclei (%) [1]: 25% and 14%; Population Tubulin-Different-Phenotype (%) [1]: 26%; Population Fragmented Nuclei (%) [2]: 22%; Population Healthy Nuclei (%) [2]: 50% and 69%; Population Hoechst High Intensity Objects (%) [2]: 16% and 20%; Population Mitochondria Different-Phenotype (%) [2]: 30%; Population Mitotic Cells (%) [2]: 36% and 80%; Population Normal (%) [2]: 83% and 79%; Population Pyknosed Nuclei (%) [2]: 27% and 16%; Population Tubulin-Different-Phenotype (%) [2]: 45% and 34%; Population Apoptotic (%) [3]: 53% and 34%; Population Fragmented Nuclei (%) [3]: 14% and 8%; Population Healthy Nuclei (%) [3]: 74% and 76%; Population Hoechst High Intensity Objects (%) [3]: 6% and 8%; Population Mitochondria Different-Phenotype (%) [3]: 35% and 24%; Population Mitotic Cells (%) [3]: 46% and 65%; Population Normal (%) [3]: 93% and 91%; Population Pyknosed Nuclei (%) [3]: 11% and 14%; Population Tubulin-Different-Phenotype (%) [3]: 20% and 18%; Total Cell Count [3]: 168 and 185; Population Fragmented Nuclei (%) [4]: 12% and 11%; Population Healthy Nuclei (%) [4]: 58% and 67%; Population Hoechst High Intensity Objects (%) [4]: 13% and 18%; Population Membrane Permeable-Phenotype (%) [4]: 56% and 20%; Population Mitochondria Different-Phenotype (%) [4]: 45% and 18%; Population Mitotic Cells (%) [4]: 40% and 82%; Population Normal (%) [4]: 86% and 81%; Population Pyknosed Nuclei (%) [4]: 29% and 21%; Population Tubulin-Different-Phenotype (%) [4]: 45%; Total Cell Count [4]: 132 and 78; Population Apoptotic (%) [5]: 35% and 65%; Population Fragmented Nuclei (%) [5]: 20% and 14%; Population Healthy Nuclei (%) [5]: 49% and 56%; Population Hoechst High Intensity Objects (%) [5]: 1% and 3%; Population Membrane Permeable-Phenotype (%) [5]: 21% and 52%; Population Mitochondria Different-Phenotype (%) [5]: 26% and 37%; Population Mitotic Cells (%) [5]: 64% and 34%; Population Normal (%) [5]: 98% and 96%; Population Pyknosed Nuclei (%) [5]: 30% and 28%; Population Tubulin-Different-Phenotype (%) [5]: 41% and 34%; Population Apoptotic (%) [6]: 61%; Population Fragmented Nuclei (%) [6]: 30% and 22%; Population Healthy Nuclei (%) [6]: 36% and 59%; Population Hoechst High Intensity Objects (%) [6]: 11% and 15%; Population Membrane Permeable-Phenotype (%) [6]: 60% and 22%; Population Mitochondria Different-Phenotype (%) [6]: 40%; Population Mitotic Cells (%) [6]: 38%; Population Normal (%) [6]: 88% and 84%; Population Pyknosed Nuclei (%) [6]: 33% and 18%; Population Tubulin-Different-Phenotype (%) [6]: 62% and 31%; Population Apoptotic (%) [7]: 63% and 43%; Population Fragmented Nuclei (%) [7]: 18% and 14%; Population Healthy Nuclei (%) [7]: 55%; Population Hoechst High Intensity Objects (%) [7]: 7% and 4%; Population Membrane Permeable-Phenotype (%) [7]: 55%; Population Mitochondria Different-Phenotype (%) [7]: 29% and 33%; Population Mitotic Cells (%) [7]: 36% and 56%; Population Normal (%) [7]: 92% and 95%; Population Pyknosed Nuclei (%) [7]: 25% and 30%; Population Tubulin-Different-Phenotype (%) [7]: 29% and 34%; Total Cell Count [7]: 176 and 207; Population Apoptotic (%) [8]: 82% and 47%; Population Fragmented Nuclei (%) [8]: 21% and 17%; Population Healthy Nuclei (%) [8]: 43%; Population Hoechst High Intensity Objects (%) [8]: 9% and 14%; Population Mitochondria Different-Phenotype (%) [8]: 43% and 22%; Population Normal (%) [8]: 90% and 85%; Population Pyknosed Nuclei (%) [8]: 34% and 26%; Population Tubulin-Different-Phenotype (%) [8]: 38% and 22%; Total Cell Count [8]: 147 and 90

Reference: ChEMBL document CHEMBL4689842, “EUbOPEN Chemogenomics Library wave 1” (2021)
